Converted amounts (≈) assume the structure as drawn.
These molecules were tested on Nakaseomyces glabratus (assay: Anticandida activity against Candida glabrata clinical isolate assessed as growth inhibition after 24 hrs by broth microdilution method). Details: not given.
Format: functional
Method in brief: (§1)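 Clinical Candida isolates subcultured for purity and optimal growth before testing; compounds dissolved in DMSO. Broth microdilution per NCCLS in Sabouraud dextrose broth, serial dilutions, inoculum about 10³/mL, with growth control and medium-only control; 24 h incubation at 37 °C. MIC is the lowest concentration giving complete visible inhibition.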
For `COc1ccc(-c2csc(N/N=C(\C)CC(C)C)n2)cc1`, the MIC was 8 µg/mL (≈ 26.4 µM). With `COc1ccc(-c2csc(NN=C(C)C)n2)c(OC)c1` the MIC was 128 µg/mL (≈ 439 µM). With `CC/C(C)=N/Nc1nc(-c2ccc(OC)cc2OC)cs1` the MIC was 128 µg/mL (≈ 419 µM). Molecule `COc1ccc(-c2csc(N/N=C(\C)CC(C)C)n2)c(OC)c1` has an MIC of 128 µg/mL (≈ 384 µM). `CCC(CC)=NNc1nc(-c2ccc(OC)cc2OC)cs1` was tested, and the MIC was 128 µg/mL (≈ 401 µM). Molecule `CCC/C(C)=N/Nc1nc(-c2ccc(OC)cc2OC)cs1` has an MIC of 128 µg/mL (≈ 401 µM).

Each molecule was assayed on Enterobacter sp. (assay: Antibacterial activity against Enterobacter spp. assessed as growth inhibition after 18 to 22 hrs by broth microdilution method). Details: not given.
Format: functional
Method in brief: (§2)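 Bacterial isolates subcultured for purity, identified conventionally. Broth microdilution per NCCLS in Mueller-Hinton II broth; plates with growth control (no compound) and medium-only control, incubated 18-22 h at 35 °C. MIC taken as lowest concentration giving complete growth inhibition by unaided eye.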
Molecule `COc1ccc(-c2csc(N/N=C(\C)CC(C)C)n2)cc1` has an MIC of over 256 µg/mL. For `COc1ccc(-c2csc(NN=C(C)C)n2)c(OC)c1`, the MIC was over 256 µg/mL. Work on `CC/C(C)=N/Nc1nc(-c2ccc(OC)cc2OC)cs1` yielded an MIC of over 256 µg/mL. Molecule `COc1ccc(-c2csc(N/N=C(\C)CC(C)C)n2)c(OC)c1` has an MIC of over 256 µg/mL. `CCC(CC)=NNc1nc(-c2ccc(OC)cc2OC)cs1` showed an MIC of over 256 µg/mL. `CCC/C(C)=N/Nc1nc(-c2ccc(OC)cc2OC)cs1` gave an MIC of over 256 µg/mL.

What follows are molecules tested on [Candida] sake (assay: Anticandida activity against Candida sake clinical isolate assessed as growth inhibition after 24 hrs by broth microdilution method). Details: Fermentozyma sake.
Format: functional
Method in brief: as §1
Molecule `COc1ccc(-c2csc(N/N=C(\C)CC(C)C)n2)cc1` has an MIC of 16 µg/mL (≈ 52.7 µM). `COc1ccc(-c2csc(NN=C(C)C)n2)c(OC)c1` was tested, and the MIC was 256 µg/mL (≈ 879 µM). `CC/C(C)=N/Nc1nc(-c2ccc(OC)cc2OC)cs1` was tested, and the MIC was 256 µg/mL (≈ 838 µM). `COc1ccc(-c2csc(N/N=C(\C)CC(C)C)n2)c(OC)c1` gave an MIC of 256 µg/mL (≈ 768 µM). `CCC(CC)=NNc1nc(-c2ccc(OC)cc2OC)cs1` gave an MIC of 256 µg/mL (≈ 801 µM). In the case of `CCC/C(C)=N/Nc1nc(-c2ccc(OC)cc2OC)cs1`, the MIC is reported as 256 µg/mL (≈ 801 µM).

Each molecule was assayed on Candida parapsilosis (assay: Anticandida activity against Candida parapsilosis clinical isolate assessed as growth inhibition after 24 hrs by broth microdilution method). Details: Lodderomyces parapsilosis.
Format: functional
Method in brief: as §1
`COc1ccc(-c2csc(N/N=C(\C)CC(C)C)n2)cc1` showed an MIC of 16 µg/mL (≈ 52.7 µM). `COc1ccc(-c2csc(NN=C(C)C)n2)c(OC)c1` gave an MIC of 256 µg/mL (≈ 879 µM). `CC/C(C)=N/Nc1nc(-c2ccc(OC)cc2OC)cs1` showed an MIC of 256 µg/mL (≈ 838 µM). Work on `COc1ccc(-c2csc(N/N=C(\C)CC(C)C)n2)c(OC)c1` yielded an MIC of 256 µg/mL (≈ 768 µM). `CCC(CC)=NNc1nc(-c2ccc(OC)cc2OC)cs1` showed an MIC of 256 µg/mL (≈ 801 µM). `CCC/C(C)=N/Nc1nc(-c2ccc(OC)cc2OC)cs1` showed an MIC of 256 µg/mL (≈ 801 µM).

These molecules were tested on Escherichia coli (assay: Antibacterial activity against Escherichia coli assessed as growth inhibition after 18 to 22 hrs by broth microdilution method). Details: not given.
Format: functional
Method in brief: as §2
Work on `COc1ccc(-c2csc(N/N=C(\C)CC(C)C)n2)cc1` yielded an MIC of over 256 µg/mL. Molecule `COc1ccc(-c2csc(NN=C(C)C)n2)c(OC)c1` has an MIC of over 256 µg/mL. `CC/C(C)=N/Nc1nc(-c2ccc(OC)cc2OC)cs1` was tested, and the MIC was over 256 µg/mL. `COc1ccc(-c2csc(N/N=C(\C)CC(C)C)n2)c(OC)c1` showed an MIC of over 256 µg/mL. For `CCC(CC)=NNc1nc(-c2ccc(OC)cc2OC)cs1`, the MIC was over 256 µg/mL. Work on `CCC/C(C)=N/Nc1nc(-c2ccc(OC)cc2OC)cs1` yielded an MIC of over 256 µg/mL.

These molecules were tested on Candida albicans (assay: Anticandida activity against Candida albicans clinical isolate assessed as growth inhibition after 24 hrs by broth microdilution method). Details: not given.
Format: functional
Method in brief: as §1
For `COc1ccc(-c2csc(N/N=C(\C)CC(C)C)n2)cc1`, the MIC was 4 µg/mL (≈ 13.2 µM). With `COc1ccc(-c2csc(NN=C(C)C)n2)c(OC)c1` the MIC was 128 µg/mL (≈ 439 µM). `CC/C(C)=N/Nc1nc(-c2ccc(OC)cc2OC)cs1` gave an MIC of 64 µg/mL (≈ 210 µM). `COc1ccc(-c2csc(N/N=C(\C)CC(C)C)n2)c(OC)c1` was tested, and the MIC was 128 µg/mL (≈ 384 µM). For `CCC(CC)=NNc1nc(-c2ccc(OC)cc2OC)cs1`, the MIC was 128 µg/mL (≈ 401 µM). In the case of `CCC/C(C)=N/Nc1nc(-c2ccc(OC)cc2OC)cs1`, the MIC is reported as 128 µg/mL (≈ 401 µM).

Each molecule was assayed on Pichia kudriavzevii (assay: Anticandida activity against Candida krusei clinical isolate assessed as growth inhibition after 24 hrs by broth microdilution method). Details: not given.
Format: functional
Method in brief: as §1
In the case of `COc1ccc(-c2csc(N/N=C(\C)CC(C)C)n2)cc1`, the MIC is reported as 16 µg/mL (≈ 52.7 µM). `COc1ccc(-c2csc(NN=C(C)C)n2)c(OC)c1` gave an MIC of 256 µg/mL (≈ 879 µM). `CC/C(C)=N/Nc1nc(-c2ccc(OC)cc2OC)cs1` was tested, and the MIC was 256 µg/mL (≈ 838 µM). Molecule `COc1ccc(-c2csc(N/N=C(\C)CC(C)C)n2)c(OC)c1` has an MIC of 256 µg/mL (≈ 768 µM). For `CCC(CC)=NNc1nc(-c2ccc(OC)cc2OC)cs1`, the MIC was 256 µg/mL (≈ 801 µM). With `CCC/C(C)=N/Nc1nc(-c2ccc(OC)cc2OC)cs1` the MIC was 256 µg/mL (≈ 801 µM).

These molecules were tested on Staphylococcus aureus (assay: Antibacterial activity against Staphylococcus aureus assessed as growth inhibition after 18 to 22 hrs by broth microdilution method). Details: not given.
Format: functional
Method in brief: as §2
In the case of `COc1ccc(-c2csc(N/N=C(\C)CC(C)C)n2)cc1`, the MIC is reported as over 256 µg/mL. With `COc1ccc(-c2csc(NN=C(C)C)n2)c(OC)c1` the MIC was over 256 µg/mL. In the case of `CC/C(C)=N/Nc1nc(-c2ccc(OC)cc2OC)cs1`, the MIC is reported as over 256 µg/mL. With `COc1ccc(-c2csc(N/N=C(\C)CC(C)C)n2)c(OC)c1` the MIC was over 256 µg/mL. With `CCC(CC)=NNc1nc(-c2ccc(OC)cc2OC)cs1` the MIC was over 256 µg/mL. For `CCC/C(C)=N/Nc1nc(-c2ccc(OC)cc2OC)cs1`, the MIC was over 256 µg/mL.

What follows are molecules tested on Proteus mirabilis (assay: Antibacterial activity against Proteus mirabilis assessed as growth inhibition after 18 to 22 hrs by broth microdilution method). Details: not given.
Format: functional
Method in brief: as §2
For `COc1ccc(-c2csc(N/N=C(\C)CC(C)C)n2)cc1`, the MIC was over 256 µg/mL. With `COc1ccc(-c2csc(NN=C(C)C)n2)c(OC)c1` the MIC was over 256 µg/mL. `CC/C(C)=N/Nc1nc(-c2ccc(OC)cc2OC)cs1` gave an MIC of over 256 µg/mL. `COc1ccc(-c2csc(N/N=C(\C)CC(C)C)n2)c(OC)c1` showed an MIC of over 256 µg/mL. Work on `CCC(CC)=NNc1nc(-c2ccc(OC)cc2OC)cs1` yielded an MIC of over 256 µg/mL. `CCC/C(C)=N/Nc1nc(-c2ccc(OC)cc2OC)cs1` showed an MIC of over 256 µg/mL.

Each molecule was assayed on Candida tropicalis (assay: Anticandida activity against Candida tropicalis clinical isolate assessed as growth inhibition after 24 hrs by broth microdilution method). Details: not given.
Format: functional
Method in brief: as §1
Molecule `COc1ccc(-c2csc(N/N=C(\C)CC(C)C)n2)cc1` has an MIC of 16 µg/mL (≈ 52.7 µM). For `COc1ccc(-c2csc(NN=C(C)C)n2)c(OC)c1`, the MIC was 256 µg/mL (≈ 879 µM). In the case of `CC/C(C)=N/Nc1nc(-c2ccc(OC)cc2OC)cs1`, the MIC is reported as 256 µg/mL (≈ 838 µM). `COc1ccc(-c2csc(N/N=C(\C)CC(C)C)n2)c(OC)c1` was tested, and the MIC was 256 µg/mL (≈ 768 µM). With `CCC(CC)=NNc1nc(-c2ccc(OC)cc2OC)cs1` the MIC was 256 µg/mL (≈ 801 µM). `CCC/C(C)=N/Nc1nc(-c2ccc(OC)cc2OC)cs1` showed an MIC of 256 µg/mL (≈ 801 µM).

What follows are molecules tested on Klebsiella oxytoca (assay: Antibacterial activity against Klebsiella oxytoca assessed as growth inhibition after 18 to 22 hrs by broth microdilution method). Details: not given.
Format: functional
Method in brief: as §2
Work on `COc1ccc(-c2csc(N/N=C(\C)CC(C)C)n2)cc1` yielded an MIC of over 256 µg/mL. Molecule `COc1ccc(-c2csc(NN=C(C)C)n2)c(OC)c1` has an MIC of over 256 µg/mL. In the case of `CC/C(C)=N/Nc1nc(-c2ccc(OC)cc2OC)cs1`, the MIC is reported as over 256 µg/mL. `COc1ccc(-c2csc(N/N=C(\C)CC(C)C)n2)c(OC)c1` gave an MIC of over 256 µg/mL. With `CCC(CC)=NNc1nc(-c2ccc(OC)cc2OC)cs1` the MIC was over 256 µg/mL. `CCC/C(C)=N/Nc1nc(-c2ccc(OC)cc2OC)cs1` showed an MIC of over 256 µg/mL.

These molecules were tested on Enterococcus faecalis (assay: Antibacterial activity against […] assessed as growth inhibition after 18 to 22 hrs by broth microdilution method). Details: not given.
Format: functional
Method in brief: as §2
With `COc1ccc(-c2csc(N/N=C(\C)CC(C)C)n2)cc1` the MIC was over 256 µg/mL. `COc1ccc(-c2csc(NN=C(C)C)n2)c(OC)c1` was tested, and the MIC was over 256 µg/mL. `CC/C(C)=N/Nc1nc(-c2ccc(OC)cc2OC)cs1` was tested, and the MIC was over 256 µg/mL. `COc1ccc(-c2csc(N/N=C(\C)CC(C)C)n2)c(OC)c1` gave an MIC of over 256 µg/mL. `CCC(CC)=NNc1nc(-c2ccc(OC)cc2OC)cs1` showed an MIC of over 256 µg/mL. `CCC/C(C)=N/Nc1nc(-c2ccc(OC)cc2OC)cs1` was tested, and the MIC was over 256 µg/mL.

These molecules were tested on Streptococcus alpha-hemolyticus (assay: Antibacterial activity against Streptococcus alpha-hemolyticus assessed as growth inhibition after 18 to 22 hrs by broth microdilution method). Details: not given.
`COc1ccc(-c2csc(N/N=C(\C)CC(C)C)n2)cc1` showed an MIC of over 256 µg/mL. `COc1ccc(-c2csc(NN=C(C)C)n2)c(OC)c1` gave an MIC of over 256 µg/mL. `CC/C(C)=N/Nc1nc(-c2ccc(OC)cc2OC)cs1` was tested, and the MIC was over 256 µg/mL. `COc1ccc(-c2csc(N/N=C(\C)CC(C)C)n2)c(OC)c1` gave an MIC of over 256 µg/mL. `CCC(CC)=NNc1nc(-c2ccc(OC)cc2OC)cs1` gave an MIC of over 256 µg/mL. `CCC/C(C)=N/Nc1nc(-c2ccc(OC)cc2OC)cs1` showed an MIC of over 256 µg/mL.

These molecules were tested on Staphylococcus warneri (assay: Antibacterial activity against Staphylococcus warneri assessed as growth inhibition after 18 to 22 hrs by broth microdilution method). Details: not given.
Format: functional
Method in brief: as §2
`COc1ccc(-c2csc(N/N=C(\C)CC(C)C)n2)cc1` gave an MIC of over 256 µg/mL. In the case of `COc1ccc(-c2csc(NN=C(C)C)n2)c(OC)c1`, the MIC is reported as over 256 µg/mL. Molecule `CC/C(C)=N/Nc1nc(-c2ccc(OC)cc2OC)cs1` has an MIC of over 256 µg/mL. Molecule `COc1ccc(-c2csc(N/N=C(\C)CC(C)C)n2)c(OC)c1` has an MIC of over 256 µg/mL. With `CCC(CC)=NNc1nc(-c2ccc(OC)cc2OC)cs1` the MIC was over 256 µg/mL. `CCC/C(C)=N/Nc1nc(-c2ccc(OC)cc2OC)cs1` was tested, and the MIC was over 256 µg/mL.
